Measured values from different studies.
Compare with care: the assays were run in different laboratories.
Target: Phosphatidylinositol 4-kinase beta (PI4KB, Homo sapiens, UniProt Q9UBF8)

Nc1ncc(-c2nc(N3CCOCC3)nc(N3CCOCC3)n2)c(C(F)F)n1
remaining binding (binding; competition with immobilised ligand; 10 µM): 75%

Cn1cc(-c2cccc(N3CCc4c(sc5c4CC(C)(C)C5)C3=O)c2CO)cc(Nc2ccncn2)c1=O
inhibition (enzyme activity; inhibitor; 1 µM): -4%

Cn1cncc1[C@](O)(COc1ccc(C#N)cc1-c1ccc(OC(F)(F)F)cc1)c1ccc(C#N)cc1
remaining binding (cell-free assay; competition with immobilised ligand; 1 µM): 94%

Cc1nn(C)cc1-c1nc2c(N3CCN(Cc4ccc(Cl)cc4)CC3)c(Cl)cnc2[nH]1
remaining binding (binding; competition with immobilised ligand; 1 µM): 100%

C#Cc1n[nH]c2c(-c3cn(C(C)c4ccccn4)c(=O)[nH]c3=O)cc(F)cc12 (centres unmarked)
inhibition (enzyme activity; inhibitor; 1 µM): -4.1%

COc1ncccc1-c1cnn2ccc(N3CCN(C(=O)OC(C)C)CC3)nc12
remaining binding (binding; competition with immobilised ligand; 1 µM): 100%

Cn1cc(-c2cc(F)cc(N3CCn4c(cc5c4CCCC5)C3=O)c2CO)cc(Nc2ccc(N3CCN(C4COC4)CC3)cn2)c1=O
inhibition (enzyme activity; inhibitor; 0.1 µM): -3%

C#Cc1n[nH]c2c(-c3cn([C@@H](C)c4ccccc4)c(=O)[nH]c3=O)cc(F)cc12
inhibition (enzyme activity; inhibitor; 0.1 µM): -2.5%
